In brackets after ≈: the same amount, converted by molar mass.
Assays:
Vero = assay: (§1) Cytotoxicity against african green monkey Vero cells after 72 hrs by MTS assay; assay type: cell-based, Chlorocebus sabaeus; settings: Chlorocebus sabaeus, Vero, 72 h
[1] = as §1; assay type: cell-based, Chlorocebus sabaeus; settings: chlorocebus sabaeus, Vero cells; read-out: INH
[2] = tested on: Mycobacterium tuberculosis; assay: Antitubercular activity against non-replicating Mycobacterium tuberculosis assessed as minimum concentration required to inhibit 90% growth after 10 days under anaerobic condition by luciferase-based low-oxygen recovery assay; assay type: functional; settings: for MIC90: Mycobacterium tuberculosis, 240 h
Method in brief: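 Non-replicating M. tuberculosis, low-oxygen recovery assay with luciferase read-out, run on compounds selected from the MABA screen. MIC taken as the lowest concentration inhibiting recovery of luciferase signal by ≥90% relative to bacteria-only controls. Rifampicin, isoniazid and moxifloxacin served as references.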

[3] = tested on: Mycobacterium tuberculosis; assay: Antitubercular activity against Mycobacterium tuberculosis H37Rv ATCC 27294 assessed as minimum concentration required to inhibit 90% growth after 1 week by fluorescence-based microplate Alamar Blue assay; assay type: functional; settings: H37Rv ATCC 27294, 168 h
Method in brief: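 M. tuberculosis H37Rv, MABA with fluorescence read-out. MIC taken as the lowest concentration cutting fluorescence by 90% relative to bacteria-only controls. Rifampicin, isoniazid and moxifloxacin served as reference compounds.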

With `CCOC(=O)c1cc(Cl)[n+]([O-])c2ccc(C)cc12` the IC50 (Vero) was under 8 mg/L, the cytotoxicity at 72 h [1] was 96% and the MIC90 [2] was 3.65 mg/L (≈ 13.7 µM). It also gave an MIC90 [3] of 4.33 mg/L (≈ 16.3 µM).

For `CCOC(=O)c1cc(Cl)[n+]([O-])c2ccccc12`, the MIC90 [2] was 7.3 mg/L (≈ 29 µM) and the MIC90 [3] was 9.2 mg/L (≈ 36.6 µM).

For `CCOC(=O)c1cc(Cl)[n+]([O-])c2ccc(F)cc12`, the MIC90 [2] was 13.1 mg/L (≈ 48.6 µM) and the MIC90 [3] was 10.9 mg/L (≈ 40.4 µM).

`O=C(O)c1cc(O)n(O)c(=O)c1` showed an MIC90 [3] of over 100 mg/L.

For `Cc1cc(C(=O)O)cc(=O)[nH]1`, the MIC90 [3] was over 50 mg/L.

With `O=C(O)c1cc(=O)[nH]c2c1CCC2` the MIC90 [3] was over 50 mg/L.

`O=C(O)c1cc(=O)[nH]c2c1CCCC2` gave an MIC90 [3] of over 50 mg/L.

In the case of `O=C(O)c1cc(=O)[nH]c2c1CCCCCC2`, the MIC90 [3] is reported as over 50 mg/L.

Work on `COC(=O)c1cc(C)[n+]([O-])c(Cl)c1` yielded an MIC90 [3] of over 100 mg/L.

In the case of `COC(=O)c1cc(Cl)[n+]([O-])c2c1CCC2`, the MIC90 [3] is reported as over 100 mg/L.

For `COC(=O)c1cc(Cl)[n+]([O-])c2c1CCCC2`, the MIC90 [3] was over 100 mg/L.

Work on `COC(=O)c1cc(Cl)[n+]([O-])c2c1CCCCCC2` yielded an MIC90 [3] of over 50 mg/L.

In the case of `COC(=O)c1cc(C)n(O)c(=O)c1`, the MIC90 [3] is reported as over 100 mg/L.

`CCOc1cc(C(=O)O)c2c([n+]1[O-])CCC2` showed an MIC90 [3] of over 100 mg/L.

With `CCOc1cc(C(=O)O)c2c([n+]1[O-])CCCC2` the MIC90 [3] was over 100 mg/L.

In the case of `Cc1cc(C(=O)O)cc(=O)n1O`, the MIC90 [3] is reported as over 50 mg/L.

`O=C(O)c1cc(=O)n(O)c2c1CCC2` gave an MIC90 [3] of over 100 mg/L.

Work on `O=C(O)c1cc(=O)n(O)c2c1CCCC2` yielded an MIC90 [3] of over 100 mg/L.

`CCOc1cc(C(=O)O)cc(OCC)[n+]1[O-]` showed an MIC90 [3] of over 100 mg/L.

Compound `O=C(O)c1cc(O)nc2ccccc12` has an MIC90 [3] of over 50 mg/L.

`Cc1ccc2[nH]c(=O)cc(C(=O)O)c2c1` gave an MIC90 [3] of over 50 mg/L.

In the case of `O=C(O)c1cc(=O)[nH]c2ccc(F)cc12`, the MIC90 [3] is reported as over 50 mg/L.

For `O=C(O)c1cc(=O)[nH]c2ccc([N+](=O)[O-])cc12`, the MIC90 [3] was over 50 mg/L.

In the case of `O=C(O)c1cc(=O)n(O)c2ccccc12`, the MIC90 [3] is reported as over 100 mg/L.

In the case of `Cc1ccc2c(c1)c(C(=O)O)cc(=O)n2O`, the MIC90 [3] is reported as over 100 mg/L.

For `O=C(O)c1cc(=O)n(O)c2ccc(F)cc12`, the MIC90 [3] was over 100 mg/L.

For `Cc1cc(C(=O)O)cc(Cl)[n+]1[O-]`, the MIC90 [3] was over 100 mg/L.

Work on `O=C(O)c1cc(Cl)[n+]([O-])c2c1CCC2` yielded an MIC90 [3] of over 50 mg/L.

Work on `O=C(O)c1cc(Cl)[n+]([O-])c2c1CCCC2` yielded an MIC90 [3] of over 100 mg/L.

Compound `O=C(O)c1cc(Cl)[n+]([O-])c2c1CCCCCC2` has an MIC90 [3] of over 100 mg/L.

For `O=C(O)c1cc(Cl)[n+]([O-])c2ccccc12`, the MIC90 [3] was over 100 mg/L.

For `Cc1ccc2c(c1)c(C(=O)O)cc(Cl)[n+]2[O-]`, the MIC90 [3] was over 100 mg/L.

For `O=C(O)c1cc(Cl)[n+]([O-])c2ccc(F)cc12`, the MIC90 [3] was over 100 mg/L.

In the case of `NNC(=O)c1cc(=O)[nH]c2c1CCCC2`, the MIC90 [3] is reported as over 100 mg/L.

Compound `NNC(=O)c1cc(=O)[nH]c2c1CCC2` has an MIC90 [3] of over 100 mg/L.

Compound `NNC(=O)c1cc(=O)[nH]c2ccccc12` has an MIC90 [3] of over 100 mg/L.

`Cc1ccc2[nH]c(=O)cc(C(=O)NN)c2c1` gave an MIC90 [3] of over 100 mg/L.

For `NNC(=O)c1cc(=O)[nH]c2ccc(F)cc12`, the MIC90 [3] was over 100 mg/L.

With `NNC(=O)c1cc(=O)[nH]c2ccc([N+](=O)[O-])cc12` the MIC90 [3] was over 100 mg/L.

`CCCn1c(=O)[nH]c(=O)c2c(C(=O)O)cc(=O)[nH]c21` gave an MIC90 [3] of over 100 mg/L.

In the case of `CCCn1c(=O)[nH]c(=O)c2c(C(=O)O)cc(Cl)nc21`, the MIC90 [3] is reported as 91.7 mg/L (≈ 323 µM).

For `O=C(O)c1cc(O)nc(O)c1` [CITRAZINIC ACID], the MIC90 [3] was over 50 mg/L.

With `NNC(=O)c1ccncc1` [ISONIAZID] the “inhibition (INH)” value [2] was 84%, the MIC90 [2] was over 128 mg/L and the MIC90 [3] was 0.33 mg/L (≈ 2.41 µM).

`COc1c(N2C[C@@H]3CCCN[C@@H]3C2)c(F)cc2c(=O)c(C(=O)O)cn(C3CC3)c12` [MOXIFLOXACIN] gave an MIC90 [2] of 15.9 mg/L (≈ 39.7 µM) and an MIC90 [3] of 0.39 mg/L (≈ 0.972 µM).

In the case of `CO[C@H]1/C=C/O[C@@]2(C)Oc3c(C)c(O)c4c(O)c(c(/C=N/N5CCN(C)CC5)c(O)c4c3C2=O)NC(=O)/C(C)=C\C=C\[C@H](C)[C@H](O)[C@@H](C)[C@@H](O)[C@@H](C)[C@H](OC(C)=O)[C@@H]1C` [RIFAMPIN], the MIC90 [3] is reported as 0.05 mg/L (≈ 0.0608 µM).
